Results taken from ChEMBL document CHEMBL3745670, “Synthesis and biological evaluation of novel lipoamino acid derivatives” (Bioorg Med Chem Lett, 2016).
≈ marks a conversion by molar mass, not a printed value.

Test system: Pseudomonas aeruginosa
Test: Antibacterial activity against Pseudomonas aeruginosa MTCC 2453 after 24 hrs by well diffusion assay
Type: functional
Conditions: MTCC 2453, 24 h

| Compound | MIC [µg/mL] |
| --- | --- |
| CCCCCCCCC(CCCCCCCCC(=O)OC)SCC(=O)NCC(=O)OC (stereo unspecified) | > 125 |
| CCCCCCCCC(CCCCCCCCC(=O)OC)SCC(=O)N[C@H](C(=O)OC)c1c[nH]c2ccccc12 (stereo partly specified) | > 125 |
| CCCCCCCCC(CCCCCCCCC(=O)OC)SCC(=O)N[C@H](C(=O)OC)c1c[nH]cn1 (stereo partly specified) | > 125 |
| CCCCCCCCC(CCCCCCCCC(=O)OC)SCC(=O)N[C@@H](Cc1ccccc1)C(=O)OC (stereo partly specified) | > 125 |

Test system: Micrococcus luteus
Test: Antibacterial activity against Micrococcus luteus MTCC 2470 after 24 hrs by well diffusion assay
Type: functional
Conditions: MTCC 2470, 24 h

| Compound | MIC [µg/mL] |
| --- | --- |
| CCCCCCCCC(CCCCCCCCC(=O)OC)SCC(=O)NCC(=O)OC (stereo unspecified) | 15.6 (≈ 33.9 µM) |
| CCCCCCCCC(CCCCCCCCC(=O)OC)SCC(=O)N[C@H](C(=O)OC)c1c[nH]c2ccccc12 (stereo partly specified) | > 125 |
| CCCCCCCCC(CCCCCCCCC(=O)OC)SCC(=O)N[C@H](C(=O)OC)c1c[nH]cn1 (stereo partly specified) | 3.9 (≈ 7.42 µM) |
| CCCCCCCCC(CCCCCCCCC(=O)OC)SCC(=O)N[C@@H](Cc1ccccc1)C(=O)OC (stereo partly specified) | > 125 |

Test system: Staphylococcus aureus
Test: Antibacterial activity against Staphylococcus aureus MTCC 96 after 24 hrs by well diffusion assay
Type: functional
Conditions: MTCC 96, 24 h

| Compound | MIC [µg/mL] |
| --- | --- |
| CCCCCCCCC(CCCCCCCCC(=O)OC)SCC(=O)NCC(=O)OC (stereo unspecified) | > 125 |
| CCCCCCCCC(CCCCCCCCC(=O)OC)SCC(=O)N[C@H](C(=O)OC)c1c[nH]c2ccccc12 (stereo partly specified) | > 125 |
| CCCCCCCCC(CCCCCCCCC(=O)OC)SCC(=O)N[C@H](C(=O)OC)c1c[nH]cn1 (stereo partly specified) | > 125 |
| CCCCCCCCC(CCCCCCCCC(=O)OC)SCC(=O)N[C@@H](Cc1ccccc1)C(=O)OC (stereo partly specified) | > 125 |

Test system: Escherichia coli
Test: Antibacterial activity against Escherichia coli MTCC 739 after 24 hrs by well diffusion assay
Type: functional
Conditions: MTCC 739, 24 h

| Compound | MIC [µg/mL] |
| --- | --- |
| CCCCCCCCC(CCCCCCCCC(=O)OC)SCC(=O)NCC(=O)OC (stereo unspecified) | > 125 |
| CCCCCCCCC(CCCCCCCCC(=O)OC)SCC(=O)N[C@H](C(=O)OC)c1c[nH]c2ccccc12 (stereo partly specified) | > 125 |
| CCCCCCCCC(CCCCCCCCC(=O)OC)SCC(=O)N[C@H](C(=O)OC)c1c[nH]cn1 (stereo partly specified) | > 125 |
| CCCCCCCCC(CCCCCCCCC(=O)OC)SCC(=O)N[C@@H](Cc1ccccc1)C(=O)OC (stereo partly specified) | > 125 |

Test system: HepG2
Test: Cytotoxicity against human HepG2 cells by MTT assay
Type: functional, cell-based
Conditions: not given

| Compound | IC50 [µM] |
| --- | --- |
| CCCCCCCCC(CCCCCCCCC(=O)OC)SCC(=O)NCC(=O)OC (stereo unspecified) | 29.6 |
| COc1cccc2c1C(=O)c1c(O)c3c(c(O)c1C2=O)C[C@@](O)(C(=O)CO)C[C@@H]3O[C@H]1C[C@H](N)[C@H](O)[C@H](C)O1 [DOXORUBICIN] | 0.8 |
| CCCCCCCCC(CCCCCCCCC(=O)OC)SCC(=O)N[C@@H](Cc1ccccc1)C(=O)OC (stereo partly specified) | 33.6 |

Test system: Bacillus subtilis
Test: Antibacterial activity against Bacillus subtilis MTCC 121 after 24 hrs by well diffusion assay
Type: functional
Conditions: MTCC 121, 24 h

| Compound | MIC [µg/mL] |
| --- | --- |
| CCCCCCCCC(CCCCCCCCC(=O)OC)SCC(=O)NCC(=O)OC (stereo unspecified) | 7.8 (≈ 17 µM) |
| CCCCCCCCC(CCCCCCCCC(=O)OC)SCC(=O)N[C@H](C(=O)OC)c1c[nH]c2ccccc12 (stereo partly specified) | > 125 |
| CCCCCCCCC(CCCCCCCCC(=O)OC)SCC(=O)N[C@H](C(=O)OC)c1c[nH]cn1 (stereo partly specified) | 3.9 (≈ 7.42 µM) |
| CCCCCCCCC(CCCCCCCCC(=O)OC)SCC(=O)N[C@@H](Cc1ccccc1)C(=O)OC (stereo partly specified) | > 125 |

Test system: Bacillus subtilis
Test: Antibiofilm activity against Bacillus subtilis MTCC 121 after 24 hrs by well diffusion assay by crystal violet staining based method
Type: functional, organism-based
Conditions: MTCC 121, 24 h
Summary of the method: (§1)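 Biofilm inhibition was tested on the four Gram-positive strains, using crystal violet staining.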

| Compound | IC50 [µM] |
| --- | --- |
| CCCCCCCCC(CCCCCCCCC(=O)OC)SCC(=O)NCC(=O)OC (stereo unspecified) | 4.4 |
| CCCCCCCCC(CCCCCCCCC(=O)OC)SCC(=O)N[C@H](C(=O)OC)c1c[nH]cn1 (stereo partly specified) | 1.9 |

Test system: not listed separately
Test: Cytotoxicity against human SKOV3 cells by MTT assay
Type: functional, cell-based
Conditions: SK-OV-3

| Compound | IC50 [µM] |
| --- | --- |
| CCCCCCCCC(CCCCCCCCC(=O)OC)SCC(=O)NCC(=O)OC (stereo unspecified) | 25.2 |
| COc1cccc2c1C(=O)c1c(O)c3c(c(O)c1C2=O)C[C@@](O)(C(=O)CO)C[C@@H]3O[C@H]1C[C@H](N)[C@H](O)[C@H](C)O1 [DOXORUBICIN] | 0.8 |
| CCCCCCCCC(CCCCCCCCC(=O)OC)SCC(=O)N[C@@H](Cc1ccccc1)C(=O)OC (stereo partly specified) | 42.5 |

Test system: Raoultella planticola
Test: Antibacterial activity against Klebsiella planticola MTCC 530 after 24 hrs by well diffusion assay
Type: functional
Conditions: MTCC 530, 24 h

| Compound | MIC [µg/mL] |
| --- | --- |
| CCCCCCCCC(CCCCCCCCC(=O)OC)SCC(=O)NCC(=O)OC (stereo unspecified) | > 125 |
| CCCCCCCCC(CCCCCCCCC(=O)OC)SCC(=O)N[C@H](C(=O)OC)c1c[nH]c2ccccc12 (stereo partly specified) | > 125 |
| CCCCCCCCC(CCCCCCCCC(=O)OC)SCC(=O)N[C@H](C(=O)OC)c1c[nH]cn1 (stereo partly specified) | > 125 |
| CCCCCCCCC(CCCCCCCCC(=O)OC)SCC(=O)N[C@@H](Cc1ccccc1)C(=O)OC (stereo partly specified) | > 125 |

Test system: Candida albicans
Test: Antifungal activity against Candida albicans MTCC 3017 after 24 hrs by well diffusion assay
Type: functional
Conditions: MTCC 3017, 24 h
Summary of the method: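 Well diffusion screen against Candida and related fungal strains. Read-out is MIC in µg/mL, with miconazole as the reference drug.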

| Compound | MIC [µg/mL] |
| --- | --- |
| CCCCCCCCC(CCCCCCCCC(=O)OC)SCC(=O)NCC(=O)OC (stereo unspecified) | 31.2 (≈ 67.9 µM) |
| CCCCCCCCC(CCCCCCCCC(=O)OC)SCC(=O)N[C@H](C(=O)OC)c1c[nH]c2ccccc12 (stereo partly specified) | > 125 |
| CCCCCCCCC(CCCCCCCCC(=O)OC)SCC(=O)N[C@H](C(=O)OC)c1c[nH]cn1 (stereo partly specified) | > 125 |
| CCCCCCCCC(CCCCCCCCC(=O)OC)SCC(=O)N[C@@H](Cc1ccccc1)C(=O)OC (stereo partly specified) | > 125 |

Test system: Micrococcus luteus
Test: Antibiofilm activity against Micrococcus luteus MTCC 2470 after 24 hrs by crystal violet staining based method
Type: functional, organism-based
Conditions: MTCC 2470, 24 h
Summary of the method: as §1

| Compound | IC50 [µM] |
| --- | --- |
| CCCCCCCCC(CCCCCCCCC(=O)OC)SCC(=O)NCC(=O)OC (stereo unspecified) | 8.2 |
| CCCCCCCCC(CCCCCCCCC(=O)OC)SCC(=O)N[C@H](C(=O)OC)c1c[nH]cn1 (stereo partly specified) | 2.1 |

Test system: Micrococcus luteus
Test: Bactericidal activity against Micrococcus luteus MTCC 2470 after 24 hrs
Type: functional
Conditions: MTCC 2470, 24 h
Summary of the method: (§2)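 Minimum bactericidal concentration was determined on four Gram-positive strains, for the compounds active in the preliminary antibacterial screen.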

| Compound | MBC [µg/mL] |
| --- | --- |
| CCCCCCCCC(CCCCCCCCC(=O)OC)SCC(=O)NCC(=O)OC (stereo unspecified) | 31.2 (≈ 67.9 µM) |
| CCCCCCCCC(CCCCCCCCC(=O)OC)SCC(=O)N[C@H](C(=O)OC)c1c[nH]cn1 (stereo partly specified) | 7.8 (≈ 14.8 µM) |

Test system: Staphylococcus aureus
Test: Antibacterial activity against Staphylococcus aureus MLS-16 MTCC 2940 after 24 hrs by well diffusion assay
Type: functional
Conditions: MLS-16 MTCC 2940, 24 h

| Compound | MIC [µg/mL] |
| --- | --- |
| CCCCCCCCC(CCCCCCCCC(=O)OC)SCC(=O)NCC(=O)OC (stereo unspecified) | > 125 |
| CCCCCCCCC(CCCCCCCCC(=O)OC)SCC(=O)N[C@H](C(=O)OC)c1c[nH]c2ccccc12 (stereo partly specified) | > 125 |
| CCCCCCCCC(CCCCCCCCC(=O)OC)SCC(=O)N[C@H](C(=O)OC)c1c[nH]cn1 (stereo partly specified) | > 125 |
| CCCCCCCCC(CCCCCCCCC(=O)OC)SCC(=O)N[C@@H](Cc1ccccc1)C(=O)OC (stereo partly specified) | > 125 |

Test system: MDA-MB-231
Test: Cytotoxicity against human MDA-MB-231 cells by MTT assay
Type: functional, cell-based
Conditions: not given

| Compound | IC50 [µM] |
| --- | --- |
| CCCCCCCCC(CCCCCCCCC(=O)OC)SCC(=O)NCC(=O)OC (stereo unspecified) | 31.4 |
| COc1cccc2c1C(=O)c1c(O)c3c(c(O)c1C2=O)C[C@@](O)(C(=O)CO)C[C@@H]3O[C@H]1C[C@H](N)[C@H](O)[C@H](C)O1 [DOXORUBICIN] | 0.7 |
| CCCCCCCCC(CCCCCCCCC(=O)OC)SCC(=O)N[C@@H](Cc1ccccc1)C(=O)OC (stereo partly specified) | 38.6 |

Test system: not listed separately
Test: Cytotoxicity against human DU145 cells by MTT assay
Type: functional, cell-based
Conditions: DU-145

| Compound | IC50 [µM] |
| --- | --- |
| CCCCCCCCC(CCCCCCCCC(=O)OC)SCC(=O)NCC(=O)OC (stereo unspecified) | 30.8 |
| CCCCCCCCC(CCCCCCCCC(=O)OC)SCC(=O)N[C@@H](Cc1ccccc1)C(=O)OC (stereo partly specified) | 49.1 |

Test system: Bacillus subtilis
Test: Bactericidal activity against Bacillus subtilis MTCC 121 after 24 hrs by well diffusion assay
Type: functional
Conditions: MTCC 121, 24 h
Summary of the method: as §2

| Compound | MBC [µg/mL] |
| --- | --- |
| CCCCCCCCC(CCCCCCCCC(=O)OC)SCC(=O)NCC(=O)OC (stereo unspecified) | 3.9 (≈ 8.48 µM) |
| CCCCCCCCC(CCCCCCCCC(=O)OC)SCC(=O)N[C@H](C(=O)OC)c1c[nH]cn1 (stereo partly specified) | 3.9 (≈ 7.42 µM) |
